In ChEMBL document CHEMBL1131159, “Bis-cationic heteroaromatics as macrofilaricides: synthesis of bis-amidine and bis-guanylhydrazone derivatives of substituted imidazo[1,2-a]pyridines” (1998) one finds Reduction data, which are given here for 42 compounds.

Several values for one entry are separate records, joined by “and”; a condition that tells them apart may be missing. Equal values may be shown once.

The nature of test [1]: Compound was tested for macrofilarial reduction at 12.5 mg/kg dosage by subcutaneous administration for a period of 5 days against Acanthocheilonema viteae (Acanthocheilonema viteae). The class given is functional, Meriones unguiculatus. An outline of the steps: (§1)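 Jirds doubly infected with A. viteae and B. pahangi were dosed subcutaneously once daily on five successive days. Each series included a flubendazole positive control at 2.0 mg/day for 5 days. Jirds were killed 56 days later and worms of each species counted. Worm percentage was compared with untreated negative controls, and ≥60% reduction was scored as active.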

The subject of test [2] is Meriones unguiculatus. Nature of the test: Compound was tested for macrofilarial reduction at 12.5 mg/kg dosage by subcutaneous administration for a period of 5 days against Brugia pahangi (Brugia pahangi). It is filed as functional. An outline of the steps: as §1
Test [3] has as its system Acanthocheilonema viteae. In words: Macrofilarial reduction at 100 mg/kg dosage by subcutaneous administration for a period of 5 days against Acanthocheilonema viteae. The class given is functional. Put shortly: as §1
Test [4] deals with Brugia pahangi. Nature of the test: Macrofilarial reduction at 100 mg/kg dosage by subcutaneous administration for a period of 5 days against Brugia pahangi. It is filed as functional. An outline of the steps:
as §1

Test [5] concerns Meriones unguiculatus. In words: Compound was tested for macrofilarial reduction at 100 mg/kg dosage by subcutaneous administration for a period of 5 days against Acanthocheilonema viteae (Acanthocheilonema viteae); Toxic. Set-up: dose 100 mg/kg. It is filed as functional, organism-based. Put shortly: as §1
For test [6], the system named is Meriones unguiculatus. In words: Compound was tested for macrofilarial reduction at 100 mg/kg dosage by subcutaneous administration for a period of 5 days against Brugia pahangi (Brugia pahangi); Toxic. It is filed as functional, organism-based. Also noted: dose 100 mg/kg. Put shortly:
as §1

For test [7], the system named is Meriones unguiculatus. Nature of the test: Compound was tested for macrofilarial reduction at 100 mg/kg dosage by subcutaneous administration for a period of 5 days against Acanthocheilonema viteae (Acanthocheilonema viteae) * Toxicity noted at this dosage. The class given is functional. Put shortly: as §1
Test [8] relates to Meriones unguiculatus. In words: Compound was tested for macrofilarial reduction at 100 mg/kg dosage by subcutaneous administration for a period of 5 days against Brugia pahangi (Brugia pahangi). * Toxicity noted at this dosage. The class given is functional. An outline of the steps:
as §1

Test [9] has as its system Meriones unguiculatus. Nature of the test: Compound was tested for macrofilarial reduction at 3.12 mg/kg dosage by subcutaneous administration for a period of 5 days against Acanthocheilonema viteae (Acanthocheilonema viteae). The class given is functional. Put shortly:
as §1

For test [10], the system named is Meriones unguiculatus. Nature of the test: Compound was tested for macrofilarial reduction at 3.12 mg/kg dosage by subcutaneous administration for a period of 5 days against Brugia pahangi (Brugia pahangi). It is filed as functional. Put shortly: as §1
Test [11] concerns Meriones unguiculatus. Nature of the test: Compound was tested for macrofilarial reduction at 25 mg/kg dosage by subcutaneous administration for a period of 5 days against Acanthocheilonema viteae (Acanthocheilonema viteae). It is filed as functional. Put shortly: as §1
The test system of test [12] is Meriones unguiculatus. Nature of the test: Compound was tested for macrofilarial reduction at 25 mg/kg dosage by subcutaneous administration for a period of 5 days against Brugia pahangi (Brugia pahangi). The class given is functional. Put shortly: as §1
The subject of test [13] is Meriones unguiculatus. Nature of the test: Compound was tested for macrofilarial reduction at 50 mg/kg dosage by subcutaneous administration for a period of 5 days against Acanthocheilonema viteae (Acanthocheilonema viteae). The class given is functional. Put shortly:
as §1

Test [14] concerns Meriones unguiculatus. Nature of the test: Compound was tested for macrofilarial reduction at 50 mg/kg dosage by subcutaneous administration for a period of 5 days against Brugia pahangi (Brugia pahangi). The class given is functional. An outline of the steps:
as §1

Test [15] deals with Meriones unguiculatus. Nature of the test: Compound was tested for macrofilarial reduction at 6.25 mg/kg dosage by subcutaneous administration for a period of 5 days against Acanthocheilonema viteae (Acanthocheilonema viteae). The class given is functional. Put shortly:
as §1

The subject of test [16] is Meriones unguiculatus. In words: Compound was tested for macrofilarial reduction at 6.25 mg/kg dosage by subcutaneous administration for a period of 5 days against Brugia pahangi (Brugia pahangi). It is filed as functional. Put shortly: as §1
Test [17] relates to Meriones unguiculatus. Nature of the test: Compound was tested for macrofilarial reduction at 75 mg/kg dosage by subcutaneous administration for a period of 5 days against Acanthocheilonema viteae (Acanthocheilonema viteae). The class given is functional. Put shortly: as §1
Test [18] concerns Meriones unguiculatus. Nature of the test: Compound was tested for macrofilarial reduction at 75 mg/kg dosage by subcutaneous administration for a period of 5 days against Brugia pahangi (Brugia pahangi). It is filed as functional. Put shortly: as §1
In test [19] the test system is Meriones unguiculatus. Nature of the test: Compound was tested for macrofilarial reduction at 1.56 mg/kg dosage by subcutaneous administration for a period of 5 days against Acanthocheilonema viteae (Acanthocheilonema viteae). The class given is functional. Put shortly: as §1
Test [20] has as its system Meriones unguiculatus. Nature of the test: Compound was tested for macrofilarial reduction at 1.56 mg/kg dosage by subcutaneous administration for a period of 5 days against Brugia pahangi (Brugia pahangi). The class given is functional. An outline of the steps: as §1

Take `N=C(/C=C/c1ccc(-c2cn3cc(/C=C/C(=N)N4CCOCC4)ccc3n2)cc1)N1CCOCC1`: the figures for the Reduction in test [1] and in test [2] were 50% and 0%, respectively.

As for `Nc1ccc(C(=O)NN=Cc2ccc(-c3cn4cc(C=NNC(=O)c5ccc(N)cc5)ccc4n3)cc2)cc1`, the Reduction in test [3] was 0%; in test [4], 8%.

On to `c1ccn2cc(-c3ccc(C4=NCCCN4)cc3)nc2c1`, for which the Reduction in test [3] and in [4] was 0% in each case.

Take `N=C(c1ccc(-c2cn3ccccc3n2)cc1)N1CCCC1`: the Reduction was determined as 0% in [3] and 36% in [4].

For the compound `C(=NNc1ccccn1)c1ccc(-c2cn3cc(C=NNc4ccccn4)ccc3n2)cc1`, the Reduction in [3] and in [4] was 0% throughout.

Consider `C(/C=C/c1ccc(-c2cn3cc(/C=C/C=NNC4=NCCN4)ccc3n2)cc1)=NNC1=NCCN1`, for which the Reduction is 71% in [3] and 18% in [4].

With `CN1CCN(C(=N)/C=C/c2ccc(-c3cn4cc(/C=C/C(=N)N5CCN(C)CC5)ccc4n3)cc2)CC1`, the Reduction in test [1] stood at 57%; in test [2] it was 0%.

Regarding `CC(C)NC(=N)c1ccc(/C=C/c2cn3cc(C(=N)NC(C)C)ccc3n2)cc1`, the Reduction result in test [5] and in test [6] was “Toxic” in each case.

Turning to `C(=NNC1=NCCN1)c1ccc2nc(-c3ccccc3)cn2c1`, the figures for the Reduction in test [3] and in [4] were 20% and 0%, respectively.

Take `C(=Cc1ccc(-c2cn3ccccc3n2)cc1)C1=NCCS1`: the Reduction in test [3] and in [4] was 0% throughout.

As for `C(=Cc1ccc(-c2cn3ccccc3n2)cc1)C1=NCCN1`, the Reduction in [3] worked out at 28%; in [4], 18%.

For the compound `C(=NNC1=NCCC1)c1ccc(-c2cn3cc(C=NNC4=NCCC4)ccc3n2)cc1`, the Reduction in test [3] is reported as 24%; in [4], 5%.

On to `C(=NNC1=NCCCN1)c1ccc2nc(C=NNC3=NCCCN3)cn2c1`, for which the values for the Reduction in test [3] and in test [4] were 0% and 5%, respectively.

For the compound `N=C(NN=Cc1ccc(-c2cn3ccccc3n2)cc1)N1CCOCC1`, the Reduction was 0% in test [3] and 12% in test [4].

For the compound `C(=NNC1=NCCS1)c1ccc(-c2cn3cc(C=NNC4=NCCS4)ccc3n2)cc1`, the values for the Reduction in test [3] and in test [4] were 0% and 38%, respectively.

Regarding `N=C(NN=Cc1ccc(-c2cn3cc(C=NNC(=N)N4CCCC4)ccc3n2)cc1)N1CCCC1`, the Reduction is given as 60% in [3], 73% in [7], 0% in test [4] and 0% in test [8].

Turning to `c1ccn2cc(-c3ccc(C4=NCCN4)cc3)nc2c1`, the Reduction in test [3] is given as 20%; in test [4], 8%.

With `N=C(c1ccc(-c2cn3cc(C(=N)N4CCCC4)ccc3n2)cc1)N1CCCC1`, the Reduction in [9] amounted to 39%; in test [10], 0%.

Consider `C(=Cc1ccc(-c2cn3cc(C=CC4=NCCS4)ccc3n2)cc1)C1=NCCS1`, for which the Reduction in test [3] and in [4] was 0% in each case.

For the compound `C(/C=C/c1ccc(-c2cn3cc(/C=C/C=NNC4=NCCCN4)ccc3n2)cc1)=NNC1=NCCCN1`, the Reduction in test [3] (100 mg/kg) was 100% and 64%; in test [1], 50%; in test [2], 38%; in [11] it was 73%; in [12] it was 13%; in test [13], 100%. Also, in test [14], the Reduction is on record as 38%.

Consider `C(=C\c1cn2cc(C3=NCCN3)ccc2n1)/c1ccc(C2=NCCN2)cc1`, for which the Reduction result in test [5] and in test [6] was “Toxic” throughout.

Consider `C(=NNC1=NCCN1)c1ccc(/C=C/c2cn3cc(C=NNC4=NCCN4)ccc3n2)cc1`, for which the Reduction is 24% in test [3] and 4% in test [4].

For the compound `C(=NNC1=NCCN1)c1ccc(-c2cn3cc(C=NNC4=NCCN4)ccc3n2)cc1`, the Reduction in [3] (100 mg/kg) is 100% and 78%; in test [4] (100 mg/kg), 18% and 11%; in [1], 82%; in test [2], 0%; in test [11] (25 mg/kg), 82% and 73%; in test [13], 100%. This compound returned a Reduction in test [14] of 0%.

Take `N=C(NN=C/C=C/c1ccc(-c2cn3cc(/C=C/C=NNC(=N)N4CCCC4)ccc3n2)cc1)N1CCCC1`: the Reduction worked out at 50% in [1] and 38% in test [2].

With `N=C(NN=Cc1ccc(-c2cn3ccccc3n2)cc1)N1CCCC1`, the Reduction in [3] was 47%; in test [4], 0%.

As for `N=C(c1ccc2nc(-c3ccccc3)cn2c1)N1CCCC1`, the Reduction was 60% and 27% in test [3] (100 mg/kg); 25% and 0% in test [4] (100 mg/kg).

In the case of `N=C(c1ccc(/C=C/c2cn3cc(C(=N)N4CCCC4)ccc3n2)cc1)N1CCCC1`, the Reduction entry in [5] and in [6] was “Toxic” in each case.

For `C(=NNC1=NCCCN1)c1ccc2nc(-c3ccccc3)cn2c1`, the Reduction is 30% in test [3] and 0% in test [4].

Turning to `N=C(c1ccc(-c2cn3ccccc3n2)cc1)N1CCCCC1`, the Reduction in [3] came out at 0%; in test [4], 15%.

As for `C(=NNC1=NCCN1)c1ccc2nc(C=NNC3=NCCN3)cn2c1`, the Reduction in test [3] and in test [4] was 5% in each case.

In the case of `Cc1ccc(S(=O)(=O)NN=Cc2ccc(-c3cn4cc(C=NNS(=O)(=O)c5ccc(C)cc5)ccc4n3)cc2)cc1`, the figures for the Reduction in [3] and in [4] were 0% and 16%, respectively.

Take `C(=NNC1=NCCN1)c1ccc(-c2cn3ccccc3n2)cc1`: the Reduction in test [3] is 60%; in [4], 0%.

`N=C(/C=C/c1ccc(-c2cn3cc(/C=C/C(=N)N4CCCC4)ccc3n2)cc1)N1CCCC1`: the results for the Reduction in [15] and in test [16] were 72% and 0%, respectively.

In the case of `C(=NNC1=NCCCN1)c1ccc(-c2cn3ccccc3n2)cc1`, the Reduction in test [3] and in [4] was 0% in each case.

For the compound `N=C(c1ccc(-c2cn3ccccc3n2)cc1)N1CCOCC1`, the Reduction in test [3] turned out to be 0%; in test [4], 29%.

Consider `CC(C)NC(=N)NN=Cc1ccc(-c2cn3cc(C=NNC(=N)NC(C)C)ccc3n2)cc1`, for which the Reduction was found to be 100% in test [3] and 32% in test [4].

Consider `C(=NNC1=NCCCN1)c1ccc(/C=C/c2cn3cc(C=NNC4=NCCCN4)ccc3n2)cc1`, for which the Reduction in [3] came out at 100%; in test [4], 32%.

As for `c1cc(-c2cn3cc(C4=NCCN4)ccc3n2)ccc1C1=NCCN1`, the Reduction worked out at 0% in test [3] and 35% in test [4].

In the case of `c1ccc(-c2cn3cc(C4=NCCN4)ccc3n2)cc1`, the Reduction in test [3] is on record as 0%; in test [4] it was 42%.

In the case of `N=C(NN=Cc1ccc2nc(C=NNC(=N)N3CCCC3)cn2c1)N1CCCC1`, the Reduction in [3] is listed as 0%; in test [4], 5%.

As for `C(=NNC1=NCCCN1)c1ccc(-c2cn3cc(C=NNC4=NCCCN4)ccc3n2)cc1`, the Reduction in [15] (6.25 mg/kg) is 100% and 75%; in test [17] it was 100%; in [18], 0%; in test [19], 73%; in [20], 16%; in test [3], 100%. The Reduction in [4] (100 mg/kg) was 9% and 0%; in test [1] (12.5 mg/kg) it was 100% and 64%; in test [12], 0%; in test [9] it was 88%; in [10], 11%; in test [13], 100%. Further, the Reduction in test [14] is recorded as 0%.

With `N=C(c1ccc2nc(-c3ccccc3)cn2c1)N1CCOCC1`, the Reduction was 0% in test [3] and 12% in [4].
